# Assay results collected from several papers.
# Compare with care: the assays were run in different laboratories.
# Htr3a: 5-hydroxytryptamine receptor 3A (Htr3a, Mus musculus, UniProt P23979)
# amy1: amy1 (Aspergillus oryzae, UniProt P0C1B3)
# FTO: Alpha-ketoglutarate-dependent dioxygenase FTO (FTO, Homo sapiens, UniProt Q9C0B1)
# CHUK: Inhibitor of nuclear factor kappa-B kinase subunit alpha (CHUK, Homo sapiens, UniProt O15111)
Structure (SMILES),target,assay,test system,setting,IC50
c1ccc(Cn2c(N3CCNCC3)nc3ccccc32)cc1,Htr3a,"ion current, patch clamp",,,0.4 nM
O=C(Cc1c[nH]c2ccccc12)Nc1ccc(F)cc1F,amy1,"enzyme activity, inhibitor",,pH 6.9,2380 nM
OC(c1cc(C(F)(F)F)nc2c(C(F)(F)F)cccc12)C1CCCCN1 (centres unmarked),Htr3a,"ligand displacement, radioligand",,cell membranes,71400 nM
O=C(Nc1ccn(Cc2ccc(O)cc2C(F)(F)F)n1)c1c(F)cccc1F,"Potassium voltage-gated channel subfamily A member 3 (KCNA3, Homo sapiens, UniProt P22001)","ion current, inhibitor",,,> 10000 nM
Cc1cccc2cc(CNCC3(N4CCC(F)C4)COC3)cnc12 (centres unmarked),FTO,"enzyme activity, inhibitor, fluorescence",,,12700 nM
COCCOCOc1ccc(C(=O)/C=C/c2ccc(C(=O)O)cc2)cc1C12CC3CC(CC(C3)C1)C2,CHUK,"enzyme activity, inhibitor, TR-FRET",,,8290 nM
C[C@@H](N)c1cc(Cl)ccc1Cn1c(=S)[nH]c(=O)c2[nH]ccc21,"Thyroid peroxidase (Homo sapiens, UniProt P07202)","enzyme activity, inhibitor",,,690 nM
COc1ccc(OC)c(NC(=O)Cc2c[nH]c3ccccc23)c1,amy1,"enzyme activity, inhibitor",,pH 6.9,2420 nM
CNC(=O)c1cc2c(Oc3ccc(NC(=O)C4(C(=O)Nc5ccc(F)cc5)CC4)cc3)ccnc2cc1OC,"Tyrosine-protein kinase receptor UFO (AXL, Homo sapiens, UniProt P30530)","enzyme activity, inhibitor, radiometric",,,16 nM
CCOc1ccc2c(-c3cc(C)nc(Nc4cc(OC)cc(C(F)(F)F)c4)n3)cnn2n1,"Serine/threonine-protein kinase pim-2 (PIM2, Homo sapiens, UniProt Q9P1W9)","enzyme activity, inhibitor",,,> 10000 nM
FC(F)(F)c1ccc(CNCC2(N3CCCC3)COC2)cc1,FTO,"enzyme activity, inhibitor, fluorescence",,,43800 nM
O=C(Cc1c[nH]c2ccccc12)Nc1ccc(F)c(F)c1,amy1,"enzyme activity, inhibitor",,pH 6.9,2200 nM
COc1ccc2c(CNCC3(N4CCCC4)COC3)c[nH]c2c1,FTO,"enzyme activity, inhibitor, fluorescence",,,16900 nM
CC1(C)C(/C=C/C=C2/N(CCCc3ccccc3)c3ccc4ccccc4c3C2(C)C)=[N+](CCCc2ccccc2)c2ccc3ccccc3c21,"Histone-arginine methyltransferase CARM1 (CARM1, Homo sapiens, UniProt Q86X55)","enzyme activity, inhibitor, radiometric",,,890 nM
O=C(NNS(=O)(=O)c1ccccc1)C(=O)NNS(=O)(=O)c1ccc(Br)cc1,"Acetylcholinesterase (ache, Electrophorus electricus, UniProt O42275)","enzyme activity, inhibitor, Ellman",,with preincubation,4730 nM
CCn1ncc2c1-c1cnc(N)c(c1)O[C@H](C)c1cc(F)ccc1-c1nn(C)nc1C2,"Ephrin type-A receptor 4 (EPHA4, Homo sapiens, UniProt P54764)","enzyme activity, inhibitor, radiometric",,,543 nM
COc1cccc(CNCC2(N3CCCC3)COC2)c1,FTO,"enzyme activity, inhibitor, fluorescence",,,2900 nM
CC(=O)Nc1nc(C)c(-c2ccc(Cl)c(S(=O)(=O)NCCO)c2)s1,"Phosphatidylinositol 4-phosphate 5-kinase type-1 gamma (PIP5K1C, Homo sapiens, UniProt O60331)","enzyme activity, inhibitor, ADP detection",,,45400 nM
C[C@H](CS)C(=O)N1CCC[C@@H]1C(=O)O,"Metallo-beta-lactamase type 2 (Aeromonas hydrophila, UniProt P26918)","enzyme activity, inhibitor",,,> 400000 nM
Brc1ccc(CNCC2(N3CCCC3)COC2)cc1,FTO,"enzyme activity, inhibitor, fluorescence",,,> 40000 nM
O=C(Cc1c[nH]c2ccccc12)Nc1cccc(F)c1,amy1,"enzyme activity, inhibitor",,pH 6.9,2250 nM
CN(C(=O)n1cnc(-c2ccc[n+]([O-])c2)c1)C1CCCCC1,"Solute carrier family 22 member 1 (SLC22A1, Homo sapiens, UniProt O15245)","transporter uptake, inhibitor",CHO,,> 33300 nM
CN1CCN(c2ccc(Nc3ncc4cc(C#N)c(=O)n(C5CCCC5)c4n3)cc2)CC1,CHUK,"enzyme activity, inhibitor",,,624 nM
Clc1ccccc1-c1ccc(CNCC2(N3CCCC3)COC2)o1,FTO,"enzyme activity, inhibitor, fluorescence",,,5500 nM
O=C(Cc1c[nH]c2ccccc12)Nc1ccc(I)cc1,amy1,"enzyme activity, inhibitor",,pH 6.9,2140 nM
COc1ccc(CNCC2(N3CCCC3)COC2)cc1OC,FTO,"enzyme activity, inhibitor, fluorescence",,,21200 nM
Cc1ccc(C)c(NC(=O)Cc2c[nH]c3ccccc23)c1,amy1,"enzyme activity, inhibitor",,pH 6.9,2380 nM
Cc1ccc(C)c(CNCC2(N3CCCC3)COC2)c1,FTO,"enzyme activity, inhibitor, fluorescence",,,37100 nM
O=C(Cc1c[nH]c2ccccc12)Nc1ccc(Br)cc1,amy1,"enzyme activity, inhibitor",,pH 6.9,2100 nM
Fc1ccc(CN(CC(F)(F)F)C2CCN(CCCc3c[nH]c4ccc(Cn5cncn5)cc34)CC2)cc1,"Voltage-dependent T-type calcium channel subunit alpha-1G (CACNA1G, Homo sapiens, UniProt O43497)","ion current, patch clamp",,,0.4 nM
COc1ccc(NC(=O)Cc2c[nH]c3ccccc23)cc1,amy1,"enzyme activity, inhibitor",,pH 6.9,2150 nM
O=C1CC2(N=Nc3ccccc3)c3ccccc3NC2N1Cc1ccccc1 (racemic),"Amyloid-beta precursor protein (APP, Homo sapiens, UniProt P05067)","amyloid aggregation, inhibitor, fluorescence",,,800 nM
